One block for each compound: values may come before it.
Columns and labels:
Rattus norvegicus [1] = test: Tumour number in DMBA-induced mammary carcinoma in rats at 6 mg/kg dose; assay type: functional
Procedure, shortened: (§1)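 Sprague-Dawley rats bearing DMBA-induced mammary tumours, randomized in groups of 10 between days 35 and 70 after induction. Dosing was sc in olive oil at 2 or 6 mg/kg: a single dose daily Monday–Thursday and a double dose Friday, for 4 weeks. Tumour number was taken at test start. Complete remission = not palpable; partial = ≤50% of initial size; static = 51-150% of initial size.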

Rattus norvegicus [2] = test: Change in body weight in rats after 7 days at 2 mg/kg dose; assay type: functional
Rattus norvegicus [3] = test: Change in body weight in rats after 7 days at 6 mg/kg dose; assay type: functional
Rattus norvegicus [4] = organism: Rattus norvegicus; test: (§2) Partial remission of DMBA-induced mammary carcinoma in rats; assay type: functional; procedure, shortened: as §1
Rattus norvegicus [5] = organism: Rattus norvegicus; test: (§3) Unchanged total tumor area (51-150%) in DMBA-induced mammary carcinoma in rats; assay type: functional; procedure, shortened: as §1
Rattus norvegicus [6] = test: Tumour number in DMBA-induced mammary carcinoma in rats at 2 mg/kg dose; assay type: functional; procedure, shortened: as §1
Rattus norvegicus [7] = organism: Rattus norvegicus; test: as §2; assay type: functional; procedure, shortened: as §1; remark: listed apart in the source
Rattus norvegicus [8] = test: Complete remission of DMBA-induced mammary carcinoma in rats at 2 mg/kg dose; assay type: functional; procedure, shortened: as §1
Rattus norvegicus [9] = test: Complete remission of DMBA-induced mammary carcinoma in rats at 6 mg/kg dose; assay type: functional; procedure, shortened: as §1
Rattus norvegicus [10] = organism: Rattus norvegicus; test: (§4) Increased total tumor area (>150%) in DMBA-induced mammary carcinoma in rats; assay type: functional; procedure, shortened: as §1
Rattus norvegicus [11] = test: Progression of DMBA-induced mammary carcinoma in rats at 6 mg/kg dose; assay type: functional; procedure, shortened: as §1
Rattus norvegicus [12] = organism: Rattus norvegicus; test: as §4; assay type: functional; procedure, shortened: as §1; remark: listed apart in the source
Rattus norvegicus [13] = test: Progression of DMBA-induced mammary carcinoma in rats at 2 mg/kg dose; assay type: functional; procedure, shortened: as §1
Rattus norvegicus [14] = organism: Rattus norvegicus; test: as §3; assay type: functional; procedure, shortened: as §1; remark: listed apart in the source
[15] = biological target: Estrogen receptor (Bos taurus) (UniProt Q9XSB5+P49884); test: Displacement of [3H]- estradiol from calf uterine estrogen receptor; assay type: protein assay
Procedure, shortened: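 Competitive binding with calf uterine cytosol as the estrogen receptor source, [3H]estradiol as tracer, and dextran-charcoal separation. RBA = (molar concentration of E2 / molar concentration of inhibitor needed to reduce bound [3H]E2 by 50%) × 100, with 17β-estradiol = 100.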

Rattus norvegicus [16] = organism: Rattus norvegicus; test: as §4; assay type: functional; procedure, shortened: as §1; remark: listed apart in the source

SMILES: CCNC(c1c(Cl)cc(O)cc1Cl)C(NCC)c1c(Cl)cc(O)cc1Cl (racemic) [listing 1 of 2 here]
- No. of tumors (Rattus norvegicus [1]): 28
- Change of body weight (Rattus norvegicus [2]): 0%
- Change of tumor area (Rattus norvegicus [2]): 282%
- Change of body weight (Rattus norvegicus [3]): -2%
- Change of tumor area (Rattus norvegicus [3]): -24%
- Partial remission (Rattus norvegicus [4]): 11%
- Static tumors (Rattus norvegicus [5]): 23%
- No. of tumors (Rattus norvegicus [6]): 34
- Partial remission (Rattus norvegicus [7]): 26%
- Complete remission (Rattus norvegicus [8]): 14%
- Complete remission (Rattus norvegicus [9]): 35%
- Progressed tumors (Rattus norvegicus [10]): 16%
- New tumors (Rattus norvegicus [11]): 15
- Progressed tumors (Rattus norvegicus [12]): 54%
- New tumors (Rattus norvegicus [13]): 18
- Static tumors (Rattus norvegicus [14]): 21%

- relative binding affinity (RBA) [15]: 1
SMILES: CCCNC(c1c(Cl)cc(O)cc1Cl)C(NCCC)c1c(Cl)cc(O)cc1Cl (racemic)

SMILES: CCNC(c1c(Cl)cc(O)cc1Cl)C(NCC)c1c(Cl)cc(O)cc1Cl (racemic) [listing 2 of 2 here]
- relative binding affinity (RBA) [15]: 2.1

SMILES: CNC(c1c(Cl)cc(O)cc1Cl)C(NC)c1c(Cl)cc(O)cc1Cl (racemic)
- relative binding affinity (RBA) [15]: 1.3

SMILES: CCNC(c1c(Cl)cc(O)cc1Cl)C(NCC)c1c(Cl)cc(O)cc1Cl (stereo in doubt) [listing 1 of 2 here]
- No. of tumors (Rattus norvegicus [1]): 26
- Change of body weight (Rattus norvegicus [2]): -6%
- Change of tumor area (Rattus norvegicus [2]): 29%
- Change of body weight (Rattus norvegicus [3]): -4%
- Change of tumor area (Rattus norvegicus [3]): -74%
- Partial remission (Rattus norvegicus [4]): 14%
- Static tumors (Rattus norvegicus [5]): 16%
- Progressed tumors (Rattus norvegicus [16]): 26%
- No. of tumors (Rattus norvegicus [6]): 35
- Partial remission (Rattus norvegicus [7]): 53%
- Complete remission (Rattus norvegicus [8]): 50%
- Complete remission (Rattus norvegicus [9]): 28%
- Progressed tumors (Rattus norvegicus [10]): 3%
- New tumors (Rattus norvegicus [11]): 6
- New tumors (Rattus norvegicus [13]): 7
- Static tumors (Rattus norvegicus [14]): 10%

- relative binding affinity (RBA) [15]: 8.2
SMILES: CCCNC(c1c(Cl)cc(O)cc1Cl)C(NCCC)c1c(Cl)cc(O)cc1Cl (stereo in doubt)

SMILES: CCNC(c1c(Cl)cc(O)cc1Cl)C(NCC)c1c(Cl)cc(O)cc1Cl (stereo in doubt) [listing 2 of 2 here]
- relative binding affinity (RBA) [15]: 8.6

SMILES: CNC(c1c(Cl)cc(O)cc1Cl)C(NC)c1c(Cl)cc(O)cc1Cl (stereo in doubt)
- relative binding affinity (RBA) [15]: 2.3

Source: ChEMBL document CHEMBL1121975, “Effect of N,N'-diethyl-1,2-bis(2,6-dichloro-4-hydroxyphenyl)ethylenediamines on the 7,12-dimethylbenz[a]anthracene-induced mammary carcinoma of the rat” (1982)
